MLL AF4-AF9 inh = MLL-AF4/AF9 protein interaction inhibition. P42568. AlphaScreen, biotin-AF4 peptide binding to FLAG-AF9. inhibition, % at 10 µM. actives 0.47% (n = 350,000);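 active = every replicate reaching a set inhibition limit, whatever the replicate mean, cut at about 25% in these data; inconclusive = mean inhibition reaches that limit but some replicates miss it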;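 note: 0% = plate neutral control median and 100% = total signal loss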
Target sequence (P42568 whole entry, looked up): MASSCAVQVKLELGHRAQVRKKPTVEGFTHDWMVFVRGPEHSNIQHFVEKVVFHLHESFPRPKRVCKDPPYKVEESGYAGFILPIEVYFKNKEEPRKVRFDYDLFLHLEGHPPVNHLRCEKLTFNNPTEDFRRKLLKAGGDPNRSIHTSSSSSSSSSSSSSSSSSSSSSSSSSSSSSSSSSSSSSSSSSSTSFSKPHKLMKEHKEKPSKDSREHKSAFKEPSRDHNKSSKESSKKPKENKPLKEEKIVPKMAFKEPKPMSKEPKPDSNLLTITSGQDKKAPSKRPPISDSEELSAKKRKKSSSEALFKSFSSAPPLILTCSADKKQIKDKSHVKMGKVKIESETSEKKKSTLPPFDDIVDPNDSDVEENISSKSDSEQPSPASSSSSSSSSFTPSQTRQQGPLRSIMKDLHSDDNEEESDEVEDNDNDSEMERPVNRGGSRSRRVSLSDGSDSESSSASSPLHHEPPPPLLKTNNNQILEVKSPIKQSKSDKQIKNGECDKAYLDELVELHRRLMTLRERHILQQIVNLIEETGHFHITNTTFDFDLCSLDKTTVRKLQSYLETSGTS
S100A4 inh HTS = blocks human S100A4 binding to myosin IIA peptide; S100A4/TAMRA-MyoIIA peptide fluorescence polarization; inhibition, % at 10.7 µM; AID 652163; P26447; actives 0.14% (n = 360,000);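 active = mean inhibition of at least 70% across replicates, with every replicate also reaching that level; inconclusive = mean inhibition reaches 70% but some replicates fall short; inactive = mean inhibition below 70%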
Target sequence (P26447 whole entry, looked up): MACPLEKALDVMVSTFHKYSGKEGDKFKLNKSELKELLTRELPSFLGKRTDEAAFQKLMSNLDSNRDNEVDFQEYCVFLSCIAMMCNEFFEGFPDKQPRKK
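Compound dosing: one dose per compound; test system: human S100A4 monomer with TAMRA-labelled myosin IIA peptide; probe or stimulus: TAMRA-labelled myosin IIA heavy-chain peptide probe, 5 nM; medium: HEPES buffer with Ca2+, pH 7.2; schedule: 5 min incubation before reading; benchmarks: neutral control DMSO, positive control TFP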
RAD52 inh = RAD52 (human) annealing inhibition; inhibition, % at 18.7 µM; actives 0.46% (n = 360,000); recombinant RAD52 DNA annealing, FRET fluorescence; P43351;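 active = every replicate showing at least 50% inhibition; inconclusive = mean inhibition at least 50% but not in every replicate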
INS-1E GSIS act = GLuc luminescence reporter in INS-1E cells, primary screen for activators of glucose-dependent secretion of insulin; INS-1E GLuc reporter insulin secretion, 2-3 h; activation, % at 16.6 µM; actives 0.61% (n = 370,000); AID 743287;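 active = lowest replicate activation of at least 40%, so every replicate reaches that level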;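 note: 0% = median of neutral control wells and 100% = median of IBMX positive control wells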
ERAP1 inh = ERAP1 (human) enzyme inhibition; recombinant ERAP1, Leu-AMC fluorescence, 60 min; actives 0.15% (n = 340,000); inhibition, % at 10.7 µM; AID 652197; Q9NZ08;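 active = mean replicate inhibition of at least 30%, or all replicates individually reaching that 30% level; inactive = mean below 30% and not every replicate reaching it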;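 note: 0% = neutral control wells and 100% = L-leucinethiol positive control wells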
RAD52 DNA ctr = binds DNA, flagging false RAD52 inhibitor hits. shares compounds with RAD52 inh. Salmon sperm DNA/acridine orange FP displacement, DNA binding. AC50, µM. actives 8% (n = 1,000);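 active = fitted half-maximal concentration for signal loss at or below twice the highest dose tested, in every separate run, actives reach about 64 µM in these data; inconclusive = runs disagree, or flat partial signal loss, or poor fit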
Starred values were filed as active, the others as inactive; i = inactive; ? = inconclusive; . = no result given; ! = a repeat was not active. Hits are enriched below; roughly 1.5% of the tested compounds scored in any of these assays.

SMILES | MLL AF4-AF9 inh | S100A4 inh HTS | RAD52 inh | INS-1E GSIS act | ERAP1 inh | RAD52 DNA ctr
CCN(CC)CCNC(=O)c1cc2c(-c3cccc(OC)c3)nn(C)c2s1 | 9 | -2 | 68* | 20 | 3 | i
CCOc1ccc(Nc2c3ccccc3nc3ccccc23)cc1 | 37* | 0 | 85* | 3 | -70 | i
Cc1ccccc1-c1ccc([C@H]2[C@@H](CO)N3C(=O)CN(C(=O)c4cccnc4)C[C@H]23)cc1 | . | . | . | -16 | . | .
COCC(=O)N1[C@@H](CO)[C@@H](c2ccccc2)C12CN(C(=O)Cc1ccccn1)C2 | -4 | 7 | -344 | 5 | -1 | .
CC(Sc1nc(-c2ccccc2)cc(C(F)(F)F)n1)C(=O)O (stereo not given) | -2 | -9 | -20 | 4 | -4 | .
CCN1CCN(CCNC(=O)c2ccc(/C=C3/Sc4ccccc4N(Cc4ccccc4C)C3=O)cc2)CC1 | 21 | 8 | 55* | 27 | 3 | i
O=C1NCCCOCc2cn(nn2)CC[C@H]1Cc1ccc(-c2ccccc2)cc1 | . | . | . | 19 | . | .
CCCN1CCN(CCCNC(=S)Nc2ccc3nc(N4CCN(CC)CC4)cc(C)c3c2)CC1 | 8 | -6 | 99* | -9 | 2 | i
COCC(=O)Nc1ccc2c(c1)OC[C@@H](C)N(CC1CCCCC1)C[C@@H](C)[C@H](OC)CN(C)C2=O | . | . | . | 11 | . | .
C[C@H]1CN([C@@H](C)CO)S(=O)(=O)c2ccc(-c3ccccc3)cc2O[C@@H]1CN(C)C | -1 | 0 | 8 | 3 | 2 | .
COc1ccc(/C=N/Nc2cc(N3CCCC3)nc(N3CCCC3)n2)cc1 | 12 | 1 | 73* | 0 | -7 | i
O=C(C1CCCC1)N1C[C@H]2[C@@H](c3ccccc31)[C@@H](CO)N2C(=O)c1ccccc1F | -4 | 5 | 10 | -3 | 2 | .
CCNC(=O)[C@@H]1[C@@H](CO)[C@@H]2Cn3c(ccc(-c4ccc(OC)cc4)c3=O)[C@@H]2N1Cc1ccccc1 | -10 | 0 | -3 | -10 | 6 | .
COc1cc2nc(N(CCCN(C)C)C(=O)c3ccc(C(=O)c4ccccc4)cc3)sc2cc1OC | 28* | -1 | 72* | -32 | 6 | i
CN1CCN(c2ccc(C(CC(N)=O)NC(=O)Cc3cccc4ccccc34)cc2[N+](=O)[O-])CC1 (stereo not given) | -1 | 2 | 56* | 29 | . | ?
CCN(Cc1ccccc1)S(=O)(=O)c1ccc(C(=O)N(CCCN(C)C)c2nc3cc(C)cc(C)c3s2)cc1 | 2 | -8 | -13 | -16 | 1 | i
Cc1ccc2sc(N(CCCN(C)C)C(=O)c3ccc(S(=O)(=O)N(C)Cc4ccccc4)cc3)nc2c1C | 4 | -13 | 60* | 35 | 2 | i
CCC(=O)Nc1ccc2c(c1)OC[C@@H](C)N(C(=O)Cc1ccccn1)C[C@H](C)[C@H](OC)CN(C)C2=O | . | . | . | -2 | . | .
CCN(c1ccccc1)S(=O)(=O)c1ccc(C(=O)N(CCCN(C)C)c2nc3cc4c(cc3s2)OCO4)cc1 | ? | -6 | 66* | -43 | 1 | i
Clc1nc(Cl)c2ncn(-c3ccccc3)c2n1 | 2 | -1 | -43 | 0 | 1 | .
Cc1cc(N2CCCC2)nc2ccc(NC(=S)NCCCN3CCC(C)CC3)cc12 | 14 | -6 | 76* | 18 | 3 | i
COc1ccc(S(=O)(=O)N2CCCCN3[C@H](CO)[C@H](c4ccc(C5=CCCC5)cc4)[C@H]3C2)cc1 | . | . | . | 0 | . | .
CN1CCN(C2Cc3cc(Cl)ccc3Sc3cc(F)ccc32)CC1 (stereo not given) | 17 | -5 | 54* | 4 | 26 | i
C[C@@H]1CN([C@@H](C)CO)C(=O)c2cccc(NS(C)(=O)=O)c2O[C@@H]1CN(C)Cc1ccc(Oc2ccccc2)cc1 | 1 | -6 | -18 | -18 | 2 | .
CO[C@@H]1CN(C)C(=O)c2ccc(NC(=O)CC(F)(F)F)cc2OC[C@H](C)N(C(=O)C2CCCCC2)C[C@H]1C | . | . | . | -5 | . | .
SMILES | MLL AF4-AF9 inh | S100A4 inh HTS | RAD52 inh | INS-1E GSIS act | ERAP1 inh | RAD52 DNA ctr
COc1ccc(C[C@@H]2CCc3cnnn3COC[C@@H](Cc3ccccc3)NC2=O)cc1 | 3 | 1 | 2 | -3 | 1 | .
O=C(NCc1ccccc1)c1cc(-c2ccncc2)nc2ccc(S(=O)(=O)N3CCOCC3)cc12 | -2 | 0 | 2 | . | 0 | .
CCOc1cc2[nH]c(=S)n(Cc3ccc(C(=O)NCCCN(CC)CC)cc3)c(=O)c2cc1OCC | 9 | -6 | 67* | -4 | -7 | i
O=C(CN1CCC(NC(=O)C2CCCCC2)CC1)Nc1ccccc1 | -2 | -4 | -7 | 2 | -2 | .
CCCCOc1cc(C(=O)OCCN(CC)CC)ccc1N | 5 | 0 | 85*! | . | -4 | i
C[C@@H]1CN([C@H](C)CO)C(=O)Cc2cc(NC(=O)Cc3cn(C)c4ccccc34)ccc2O[C@H]1CN(C)Cc1ccc(C(F)(F)F)cc1 | -5 | -7 | -13 | -5 | 1 | .
COc1ccc2c3c(n(C)c2c1)[C@H](CO)N(C(=O)Nc1ccc(F)cc1)CC31CN(S(=O)(=O)c2cccc(F)c2)C1 | -2 | . | . | -29 | . | .
CS(=O)(=O)N1C[C@@H](O)COC[C@@H]2O[C@H](CC(=O)NCc3ccc(-c4ccccc4)cc3)CC[C@H]21 | 16 | -15 | 36 | 8 | 0 | .
CN(C)CCNc1ncnc2sc(-c3ccccc3)cc12 | 8 | -4 | 59* | 2 | 3 | i
CC[C@@H](C)[C@@H]1CN([C@@H](CN2CCC[C@H]2CN2C(N)=NC[C@H]2CC(C)C)C(C)C)C(=N)N1CCc1ccc(Cl)c(Cl)c1 | 20 | 4 | 50* | 12 | -1 | i
COc1ccc2nc(C)cc(Nc3ccc(N4CCN(C)CC4)cc3)c2c1 | 15 | 3 | 100* | 18 | -1 | 42µM*
CCC[C@@H](CN1CCC[C@H]1CN1C(N)=NC[C@H]1CC(C)C)N1C[C@@H]([C@H](C)CC)N(CCc2ccc(Cl)c(Cl)c2)C1=N | 25* | 3 | 51* | -1 | 14 | i
CC(C)NC(=O)Nc1cccc2c1O[C@@H](CN(C)C(=O)OC(C)(C)C)[C@@H](C)CN(C)C2=O | . | . | . | -9 | . | .
CN1CCN(c2ccc(NC(=O)c3cc(S(N)(=O)=O)ccc3N3CCOCC3)cc2)CC1 | 10 | 10 | 72* | 8 | 1 | i

Screens as filed in PubChem BioAssay.
